This data set is described as follows: Toxicity liver stage against HepG2, at 10uM. Conditions: human, HepG2-A16-CD81EGFP cells; read-out: INHIBITION
It counts as cell-based. Also noted: test concentration 10 uM, cell line HepG2-A16-CD81EGFP. A digest of the protocol:
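Uninfected HepG2-A16-CD81EGFP cells, 3 × 10^3 per well, 1536-well, plated on prespotted compound at 10 μM final, parasite-free screening media added to match infected plates; puromycin 10 μM positive, DMSO 0.5% negative; run in parallel with 48 h PbLuc assay at 37 °C, 5% CO2; viability by CellTiter-Glo luminescence, normalized to controls.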
As for `CCOCC1CN(c2ccc(C)nn2)Cc2cnn(CC)c21` (configuration not stated), the cytotoxicity at 10 µM stood at 9.41%. Regarding `CCNC(c1ccc(Cl)cc1)c1cccnc1` (configuration not stated), the cytotoxicity at 10 µM was 5.71%. Next, `COCCN1C(=O)CCC12CCCN(Cc1nccs1)CC2` (configuration not stated): -85.1%; `CNC(=O)N1CCC2(CC1)C(=O)N(C)c1c(F)cccc12`: -5.86%; `COc1ccccc1C(=O)N(C)Cc1nnc2ccccn12`: -2.45%. Next, `Cc1ccccc1C(C(=O)NCCSC(F)(F)F)N(C)C` (configuration not stated): 8.25%. Next, `CCOc1ccc(C#N)cc1NCC(=O)Nc1cc(C)no1`: -6.67%. Take `Cc1cc(C)n(CC2CCCN2C(=O)c2ccc3[nH]nnc3c2)n1` (configuration not stated): the cytotoxicity at 10 µM is -13.1%.

With `CCN1C[C@@H]2CN(C(=O)c3cccn3C)C[C@@H]2C1=O`, the cytotoxicity at 10 µM was -96.1%.

In the case of `Cc1c(C(=O)N2CCCOCC2)nnn1-c1cccc2cnccc12`, the cytotoxicity at 10 µM came to 11.8%. Next, `CC(C)CN(C(=O)Nc1cccnc1)C1CC1`: -11.3%. Next, `CCc1nc(C)c(C(C)N(C)CCc2ccccn2)s1` (configuration not stated): -6.51%. Next, `O=C1NCC(C(=O)N(Cc2ccc(C(F)(F)F)cc2)C2CC2)N1` (configuration not stated): 4.54%; `O=C(NCCC(O)c1ccco1)c1ccco1` (configuration not stated): 7.94%. Consider `CCc1nc(C)c(-c2nccn2CC2CCCCO2)[nH]1` (configuration not stated), for which the cytotoxicity at 10 µM amounted to 3.98%. As to `CNC(=O)C1CCN(CC(=O)Nc2cc(C(C)C)no2)CC1`, the cytotoxicity at 10 µM is -8.01%.

Regarding `CCc1ccc(S(=O)(=O)NCC2CCN(c3cnccn3)CC2)s1`, the cytotoxicity at 10 µM amounted to 7.69%. Next, `CN(Cc1ccccc1)CC(C)(C)NC(=O)c1ccon1`: 13%; `COc1cc(OC)cc(-c2noc(CN)n2)c1`: 20.6%; `Fc1ccc(CN2CC[C@H]3O[C@@H](COCc4cccnc4)CC[C@H]32)cc1`: -70%.

Consider `Cc1cc(C)c2c(N3CCN(C(=O)N4CCOCC4)CC3)ncnc2n1`, for which the cytotoxicity at 10 µM is -8.29%. Next, `COc1ccc(CCN2CCCC(n3cncn3)C2)cc1` (configuration not stated): -6.2%; `O=C(c1ccncc1F)N1C[C@@H]2CC[C@H]1CN(Cc1cccnc1)C2`: 3.01%. Regarding `COc1cc(OC)cc(-c2noc(C(N)CCSC)n2)c1` (configuration not stated), the cytotoxicity at 10 µM is -3.18%. Next, `CC(C)[C@@H]1CN(C(=O)NCc2ccco2)C[C@H]1NS(=O)(=O)N(C)C`: 6.14%.

As to `COc1ccnc(N2CCN(C(=O)c3cnc(C4CC4)s3)CC2)n1`, the cytotoxicity at 10 µM is -5.35%. Next, `COc1cccc(C(C(=O)O)N2CCCN(c3ccnc(C)c3)CC2)c1` (configuration not stated): 4.98%; `O=S(=O)(CCCc1ccccc1)Cc1nnnn1C1CC1`: -1.01%; `Cc1nc2cc(NC(=O)Cn3ncc(N4CCCC4)cc3=O)ccc2s1`: 2.01%. Next, `Cc1cc(C)n(C2CCCN(C(=O)c3cnc4onc(C)c4c3)C2)n1` (configuration not stated): 5.17%; `COCC(=O)N1CCC2(CCc3ccc(F)cc32)CC1`: -148%; `O=C(N1CCOCC1)N1CC[C@@](O)(c2ccccc2)[C@H]2CCCC[C@@H]21`: -1.11%. Next, `N#Cc1cccc(C(=O)N2CCC(Nc3cccnn3)CC2)c1`: -5.17%; `Cc1nc(CN2CCCC(NCC(=O)Nc3cccnc3)C2)no1` (configuration not stated): 0.0757%; `Cc1cc(-n2cnnn2)n2ncnc2n1`: -5.66%. On to `Nc1ncc(CN2CCC(O)(c3ccccc3F)CC2)cn1`, for which the cytotoxicity at 10 µM is 1%. Take `O=S(=O)(c1cccs1)N1CCN(Cc2nc(-c3ccco3)cs2)CC1`: the cytotoxicity at 10 µM is 21.2%. Next, `CC1CN(C)CCN1C(=O)Nc1nc(-c2ccc[nH]2)cs1` (configuration not stated): -1.94%. Next, `CCNC(=O)[C@@H]1C[C@@H](N)CN1C(=O)C1(c2ccc(OC)cc2)CCCC1`: 3.95%; `Cc1ccc2c(c1)OCCCC2NC1CCN(C)CC1` (configuration not stated): 10.4%; `CCN(CC)CC1CN(Cc2ccco2)Cc2nccn2C1` (configuration not stated): -139%. Take `CC(C)(C)c1cnc(CN2CCC(NC(=O)C3CCOCC3)CC2)o1`: the cytotoxicity at 10 µM is -11.9%. As for `O=C(CCN1C(=O)CC2(CCCC2)C1=O)NCCc1nccs1`, the cytotoxicity at 10 µM was 2.86%. For the molecule `CN(C)C(=O)C1OC2(CCN(C(=O)N(C)C)CC2)c2ccccc21` (configuration not stated), the cytotoxicity at 10 µM is 8.04%. Next, `CCc1nc(C2CCCN2Cc2nccn2CC(F)(F)F)no1` (configuration not stated): -17.2%. Next, `O=S(=O)(CCCN1CCCC1Cn1cncn1)c1ccccc1` (configuration not stated): -7.64%; `Cc1cnn(CC2CN(CC(=O)Nc3c(C)nn(C)c3C)CCO2)c1` (configuration not stated): 1.08%; `O=C(N1CCOCC1)[C@@]12CCO[C@@H]1CCN(CCN1CCCCC1)C2`: -3.78%. Next, `CC(C1CC1)N(C(=O)CNc1ccc(C#N)cc1)C1CC1` (configuration not stated): -5.28%. As for `O=C(c1scc2c1OCCO2)N1CCOC(Cc2cccc(F)c2)C1` (configuration not stated), the cytotoxicity at 10 µM was 4.78%. Next, `N#Cc1cccc(CN2CCN(Cc3cscn3)CC2)c1`: 1.16%. Next, `O=C(CN1CCCC(Cn2cncn2)C1)NCCC1=CCCCC1` (configuration not stated): -3.33%; `O=S(=O)(CC1CCCCO1)Nc1c(F)cccc1-n1cccn1` (configuration not stated): 3.44%; `CCN1CCC2(COCc3cnc(-c4cccnc4)nc32)C1` (configuration not stated): 4.04%. Next, `Cc1nc(C)n(CC2CN(c3ncccn3)Cc3nccn3C2)n1` (configuration not stated): -8.5%. For `Cn1cc(C(=O)O)c(-c2ccc(F)cc2F)n1`, the cytotoxicity at 10 µM is -4.03%. Next, `COCc1nnc(C(=O)N(C)Cc2ccc(OC)cc2)o1`: -0.164%; `Cc1ccc(CN2C[C@@H](c3ccccc3)[C@@]3(CCNC3=O)C2)o1`: -119%; `Cc1cc(N(C)C)cc(C2CCN(S(=O)(=O)c3cccs3)C2)n1` (configuration not stated): 7.17%. Next, `Cc1ccc(CN(CCCn2ccnc2)Cc2[nH]cnc2C)s1`: -22.8%; `c1ccc(-c2noc(CN3CCCC(Cn4cncn4)C3)n2)nc1` (configuration not stated): 3.12%; `COc1cccc(C(=O)N2CCCCC2CNC(N)=O)c1` (configuration not stated): -7.03%.

With `CN1CC(C(=O)NCc2ccnc(-n3cccn3)c2)CC1=O` (configuration not stated), the cytotoxicity at 10 µM is -0.867%. Next, `CCn1cnnc1C1CCN(C(=O)c2ccc(Cl)cc2OC)CC1`: -1.94%. For the molecule `CCc1nc(CS(=O)(=O)Cc2noc(C3CC3)n2)cs1`, the cytotoxicity at 10 µM is -7.38%.

Take `CCOc1ccc(Cl)c(C(=O)NC(Cc2ccccc2)C(N)=O)n1` (configuration not stated): the cytotoxicity at 10 µM is 15.4%. Next, `COCc1noc(CN2CC(Cc3ccccc3)CC2=O)n1` (configuration not stated): -0.472%; `COCCN1CCC(NCc2c(C(C)C)nn(C)c2N(C)C)CC1`: 11.6%; `Cc1cccc(CN2CCN(c3ncnc4[nH]cnc34)CC2CCO)n1` (configuration not stated): -3.09%. With `Cc1cc(C)nc(C2CCCN2C(=O)c2coc(C)n2)n1` (configuration not stated), the cytotoxicity at 10 µM was 6.93%. Next, `CN1CCN([C@@H]2CN(C(=O)c3cc4ccc(F)cc4[nH]3)C[C@H]2O)CC1`: -10.4%.

As to `Cc1noc(C)c1CC(=O)N1CCCC(Cc2ccccn2)C1` (configuration not stated), the cytotoxicity at 10 µM turned out to be 4.75%. For the molecule `CCNc1cc2c(nn1)CCN(C(=O)Cc1c(C)noc1C)C2`, the cytotoxicity at 10 µM is -8.89%. Next, `Cn1c(Cn2ccnc2)nnc1C1CCN(C(=O)C2(C)CC2)CC1`: -9.7%; `CC(=O)N1CCC(CCNC(C)c2cc(C)cc(C)c2)CC1` (configuration not stated): -9.8%; `CSC(C)(C)CNC(=O)NCCC1CCN(C)CC1`: 22.3%.

Regarding `c1ccc(-c2nc(CNCCn3cccn3)cs2)cc1`, the cytotoxicity at 10 µM was -1.56%. Next, `COc1ccc(OC)c(-n2nnnc2SCC2CCCN(C)C2)c1` (configuration not stated): 1.28%. On to `O=C(CN1CCCC(Cn2cncn2)C1)NCCCc1ccccc1` (configuration not stated), for which the cytotoxicity at 10 µM is -10.7%. Next, `CCCC(C)NC(=O)c1ccc(-c2ccco2)[nH]c1=O` (configuration not stated): -20%; `CC1CCCCN1CCNC(=O)c1scnc1Cl` (configuration not stated): -6.27%; `Cc1cccc(NC(=O)N2CCC3(CC(=O)N(c4ccsc4)C3)C2)c1` (configuration not stated): 6.47%.

With `O=C1OCCN1CC(=O)N1C[C@@H]2CC[C@H]1CN(C(=O)c1ccccn1)C2`, the cytotoxicity at 10 µM is 13.5%.

On to `Cc1nonc1CN(C)c1nc(-c2cccnc2)nc2c1CCNC2`, for which the cytotoxicity at 10 µM worked out at 4.05%.

As for `c1cncc(CN2CC(Cc3nccc4cc[nH]c34)C2)c1`, the cytotoxicity at 10 µM is -2.26%. Next, `Fc1ccccc1CN1C[C@@H]2OCCN(c3ncccn3)[C@@H]2C1`: -74%; `CC(CN1CCOCC1)OC(=O)c1ccccc1I` (configuration not stated): -6.37%. For `CC(C)(C)c1ncc2c(n1)CN(C(=O)c1ccc(C#N)nc1)C2`, the cytotoxicity at 10 µM was -6.39%. Next, `Cc1nonc1CN(C)Cc1cnn(-c2ccc(F)cc2)c1`: -16.3%. Next, `CC(C)NCC1(O)CCCN(CCC2CCCCC2)C1=O` (configuration not stated): -2.53%. With `CS(=O)(=O)N1C[C@@H]2COC[C@@H](CC(=O)N3CCCCO3)[C@@H]2C1`, the cytotoxicity at 10 µM is 10.6%. Next, `O=C(C1CC=CC1)N1CCC2(CCN(Cc3cccc(F)c3)CC2)C1`: -4.48%. Next, `Cn1c(CCCNC(=O)Nc2cn[nH]c2)nc2ccccc21`: 21.9%; `CNC(=O)[C@@]12CCO[C@@H]1CCN(S(=O)(=O)c1cccc(C)c1)C2`: -1.8%; `c1cncc(OCC2CN(Cc3ccsc3)Cc3nccn3C2)c1` (configuration not stated): -72.4%. Next, `COc1ccc(CN(C(=O)C(C)SC)c2cnn(C)c2)c(OC)c1` (configuration not stated): -3.88%; `CCC(CO)N(Cc1ccccn1)C(=O)c1ccc2c(c1)CCO2` (configuration not stated): -14.2%.
